RGS4-Gao reg – modulates binding of RGS4 to human Galphao. P09471. Multiplexed bead flow cytometry; actives lie on both sides. binding response (% of control), % at 10 µM. hit rate 0.33% among 220,000. AID 1415; in the data active = binding response below about 49% or above about 150%; inactive = in between;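 note: fluorescent Galphao activated with aluminum fluoride binding bead-coupled RGS4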
ABCB1 block – inhibitors of human ABCB1 transporter, ABCG2 counter-screen. P08183. AID 1326. hit rate 0.067% among 190,000. inhibition, % at 6.6 µM. CCRF-Adr cells, JC-1 efflux, flow cytometry; in the data active = inhibition above about 40%;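 note: higher value means more JC-1 retained so stronger ABCB1 efflux block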
RGS16-Gao – modulates binding between human RGS16 and Galphao; bead-based flow cytometry RGS16-Galphao binding, fluorescence; actives lie on both sides; hit rate 0.38% among 220,000; O15492+P09471; binding response (% of control), % at 10 µM;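 note: Galphao activated by GDP with aluminum fluoride before binding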
Target sequence (O15492 whole entry, looked up): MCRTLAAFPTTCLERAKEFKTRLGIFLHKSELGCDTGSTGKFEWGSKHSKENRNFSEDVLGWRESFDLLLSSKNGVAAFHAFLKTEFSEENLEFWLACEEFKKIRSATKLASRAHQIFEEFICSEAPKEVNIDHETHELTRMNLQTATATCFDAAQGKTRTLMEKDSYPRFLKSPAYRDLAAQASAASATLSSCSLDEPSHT
Target sequence (P09471 whole entry, looked up): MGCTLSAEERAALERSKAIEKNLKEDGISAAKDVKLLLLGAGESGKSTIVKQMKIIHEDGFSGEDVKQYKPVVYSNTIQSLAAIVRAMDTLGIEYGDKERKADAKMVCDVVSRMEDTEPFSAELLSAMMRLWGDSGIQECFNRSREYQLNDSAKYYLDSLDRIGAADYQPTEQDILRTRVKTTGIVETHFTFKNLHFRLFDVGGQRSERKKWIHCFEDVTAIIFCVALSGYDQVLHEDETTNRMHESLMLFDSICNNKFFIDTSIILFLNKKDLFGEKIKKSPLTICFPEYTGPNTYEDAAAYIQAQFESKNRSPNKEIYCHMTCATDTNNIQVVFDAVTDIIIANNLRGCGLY
RGS8-Gao reg – regulators of human RGS8-Galphao interaction | AID 1423 | hit rate 0.34% among 220,000 | response (percent of control binding), % at 10 µM | P09471 | multiplexed bead flow cytometry, RGS8-Galphao binding; actives lie on both sides; in the data active = response below about 60% or above about 140%; inactive = in between;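 note: Galphao activated as the GDP aluminium fluoride complex binding bead-coupled RGS8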
RGS7-Gao – modulates binding of RGS7 to human Galphao | P09471 | Multiplexed bead flow cytometry; actives lie on both sides | binding response (% of control), % at 10 µM | hit rate 0.35% among 220,000; in the data active = binding response below about 49% or above about 150%; inconclusive = no clear call, values can overlap the other calls; inactive = in between;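 note: fluorescent Galphao held in activated GDP-AlF4 state binding bead-coupled RGS7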
ABCG2 inh – human ABCG2 inhibition, ABCB1 as counter-screen; Q9UNQ0; IgMXP3 cells, JC-1 efflux, flow cytometry; inhibition, % at 6.6 µM; hit rate 0.1% among 190,000;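 active = inhibition above 80%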
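Assay system – ABCG2 IgMXP3 and barcoded ABCB1 CCRF-Adr cell mix · Input – 3 million cells/mL in well · Reagent – JC-1 fluorescent substrate · Compound – single test compound dose, 6.6 µM final · Timing – 10 min exposure at 25 °C with rotation, no wash · Detection – flow cytometry of retained JC-1 fluorescence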
RGS4-Gao HTS – RGS4-Galphao interaction regulator (human); shares compounds with RGS16-Gao; multiplexed bead flow cytometry, RGS–Galpha-o binding; RGS4–Galpha-o binding response, % at 10 µM; hit rate 99% among 1,600; AID 1504;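 note: fluorescently labeled Galpha-o bound to GDP with aluminium fluoride binding biotinylated RGS beads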
Biotin-avidin – interferes with biotinylated probe binding to avidin beads; shares compounds with RGS16-Gao; streptavidin beads, fluorescein-biotin binding, flow cytometry; inhibition, % at 10 µM; 1,700 tested, under 10 active; AID 1783;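 active = inhibition above 50%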;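 note: median green fluorescence of gated singlet beads compared with DMSO control wells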
RGS8-Gao single – confirmation of regulators of human RGS8-Galphao interaction; bead-based flow cytometry RGS8-Galphao binding, fluorescence; actives lie on both sides; AID 1836; hit rate 3% among 1,700; shares compounds with RGS16-Gao; binding response (% of control), % at 10 µM; in the data active = binding response below about 72% or above about 130%; inactive = in between;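 note: Galphao activated as GDP AlF4 complex before binding bead RGS8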
RGS7-Gao single – RGS7-Galphao interaction regulation, single point confirmation; shares compounds with RGS16-Gao; bead-based flow cytometry RGS7-Galphao binding; actives lie on both sides; response (percent of control binding), % at 10 µM; hit rate 7.8% among 1,700; AID 1837; in the data active = response below about 75% or above about 130%; inactive = in between;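 note: fluorescent Galphao activated with GDP and aluminum fluoride binding bead-coupled RGS7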
RGS16-Gao single – RGS16-Galphao interaction regulation, single point confirmation; shares compounds with RGS16-Gao; bead-based flow cytometry, RGS16-Galphao binding; actives lie on both sides; response (% of control binding), % at 10 µM; hit rate 4% among 1,700; in the data active = response below about 74% or above about 130%; inactive = in between;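 note: Galphao activated as the GDP aluminium fluoride complex binding bead-coupled RGS16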
RGS4-Gao confirm – confirmation of regulators of human RGS4-Galphao interaction | RGS4-Galphao binding, multiplexed bead flow cytometry; actives lie on both sides | hit rate 4% among 1,700 | shares compounds with RGS16-Gao | binding response (% of control), % at 10 µM; in the data active = binding response below about 74% or above about 130%; inactive = in between
RGS19-Gao single – confirmation of regulators of human RGS19-Galphao interaction | shares compounds with RGS16-Gao | response (percent of control binding), % at 10 µM | hit rate 5% among 1,700 | bead-based flow cytometry RGS19-Galphao binding; actives lie on both sides; in the data active = response below about 50% or above about 160%; inactive = in between
Large screens that a line does not name were inactive (follow-up assays come after a bar, where shown); [ ] = another dose, or the depositor's remark. Most compounds without a hit are left out; they make up all but 0.83% or so of the library. Unless noted, the rule behind the calls is not given here.

COc1ccc(C)cc1NC(=O)C(Sc1nnc(Nc2cc(C)ccc2OC)s1)c1ccccc1 (stereo not given)	RGS4-Gao reg 11, RGS16-Gao -13, RGS8-Gao reg 3.4, RGS7-Gao 7.2 | Biotin-avidin inactive | RGS8-Gao single inactive | RGS7-Gao single inactive | RGS16-Gao single inactive | RGS4-Gao confirm inactive | RGS19-Gao single inactive
Cc1nn(CCC(=O)O)c(C)c1C	RGS7-Gao 165[activator] | RGS4-Gao HTS 103 | Biotin-avidin inactive | RGS8-Gao single inactive | RGS7-Gao single inactive | RGS16-Gao single inactive | RGS4-Gao confirm inactive | RGS19-Gao single inactive
CCCn1c(SCC(=O)NCc2ccccc2)n[nH]c1=O	none
Cc1c(C(=O)NCc2ccc3c(c2)OCO3)oc2ccccc12	RGS16-Gao 22 | RGS4-Gao HTS 92 | Biotin-avidin inactive | RGS8-Gao single inactive | RGS7-Gao single inactive | RGS16-Gao single inactive | RGS4-Gao confirm inactive | RGS19-Gao single inactive
CCOC(=O)COc1nc(-c2ccc(Cl)cc2)cc(-c2ccco2)c1C#N	RGS4-Gao reg 177[activator], RGS7-Gao inconclusive (no result: ABCB1 block, ABCG2 inh) | Biotin-avidin inactive | RGS8-Gao single inactive | RGS7-Gao single inactive | RGS16-Gao single inactive | RGS4-Gao confirm inactive | RGS19-Gao single inactive
O=C(NCCCN1CCOCC1)C1CC(=O)N(C2CCCCC2)C1 (stereo not given)	none
C=CCn1cnc2c(nnn2-c2ccc(Cl)cc2)c1=O	none
CC1CC(C)(C)NC(=S)N1CCC(=O)N1CCc2ccccc2C1 (stereo not given)	RGS7-Gao inconclusive
Cc1ccc(-c2nn3c(C)nnc3c3ccccc23)cc1S(=O)(=O)NC(C)(C)CO	none

Compound activity deposited in PubChem BioAssay by NMMLSC.
